Legend:
[1] = biological target: T1, Progesterone receptor (Homo sapiens, UniProt P06401); assay: Displacement of fluormone PL RED from progesterone receptor after 2 hrs
T1 sequence (P06401 whole entry): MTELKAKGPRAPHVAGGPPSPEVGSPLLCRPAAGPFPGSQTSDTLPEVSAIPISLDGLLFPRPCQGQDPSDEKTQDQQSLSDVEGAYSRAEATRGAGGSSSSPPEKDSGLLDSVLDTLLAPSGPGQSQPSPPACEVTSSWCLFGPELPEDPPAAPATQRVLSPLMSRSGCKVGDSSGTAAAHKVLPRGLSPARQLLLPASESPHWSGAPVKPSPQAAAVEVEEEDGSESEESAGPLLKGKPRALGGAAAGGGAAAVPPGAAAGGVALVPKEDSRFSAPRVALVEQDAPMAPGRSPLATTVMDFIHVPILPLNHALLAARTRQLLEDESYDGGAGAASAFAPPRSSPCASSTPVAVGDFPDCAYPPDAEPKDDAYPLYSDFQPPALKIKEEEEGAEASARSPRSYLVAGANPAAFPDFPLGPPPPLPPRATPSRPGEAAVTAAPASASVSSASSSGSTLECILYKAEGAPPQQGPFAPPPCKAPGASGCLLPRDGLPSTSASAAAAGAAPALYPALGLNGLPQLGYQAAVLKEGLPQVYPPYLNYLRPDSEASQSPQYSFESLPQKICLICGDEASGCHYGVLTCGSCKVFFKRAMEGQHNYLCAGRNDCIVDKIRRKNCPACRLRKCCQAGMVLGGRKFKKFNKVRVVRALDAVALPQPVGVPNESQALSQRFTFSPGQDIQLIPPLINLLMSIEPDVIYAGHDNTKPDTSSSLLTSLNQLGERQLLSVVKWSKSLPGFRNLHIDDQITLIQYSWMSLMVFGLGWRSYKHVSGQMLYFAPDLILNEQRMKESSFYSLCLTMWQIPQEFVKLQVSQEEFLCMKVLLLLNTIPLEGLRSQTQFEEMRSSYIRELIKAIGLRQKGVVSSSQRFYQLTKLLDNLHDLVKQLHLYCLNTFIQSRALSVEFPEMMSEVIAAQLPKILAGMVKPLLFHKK
Outline: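 Fluorescence polarization competition: 40 nM PR ligand-binding domain, 2 nM Fluormone PL Red, 1 mM DTT in PR Red buffer with 2 mM CHAPS, added to compound; brief spin, light-protected, ~2 h at room temperature; read at 530 nm excitation/580 nm emission. Values are means of ≥2 determinations.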

[2] = biological target: T2, Androgen receptor (Homo sapiens, UniProt P10275); assay: Binding affinity to androgen receptor
T2 sequence (P10275 whole entry): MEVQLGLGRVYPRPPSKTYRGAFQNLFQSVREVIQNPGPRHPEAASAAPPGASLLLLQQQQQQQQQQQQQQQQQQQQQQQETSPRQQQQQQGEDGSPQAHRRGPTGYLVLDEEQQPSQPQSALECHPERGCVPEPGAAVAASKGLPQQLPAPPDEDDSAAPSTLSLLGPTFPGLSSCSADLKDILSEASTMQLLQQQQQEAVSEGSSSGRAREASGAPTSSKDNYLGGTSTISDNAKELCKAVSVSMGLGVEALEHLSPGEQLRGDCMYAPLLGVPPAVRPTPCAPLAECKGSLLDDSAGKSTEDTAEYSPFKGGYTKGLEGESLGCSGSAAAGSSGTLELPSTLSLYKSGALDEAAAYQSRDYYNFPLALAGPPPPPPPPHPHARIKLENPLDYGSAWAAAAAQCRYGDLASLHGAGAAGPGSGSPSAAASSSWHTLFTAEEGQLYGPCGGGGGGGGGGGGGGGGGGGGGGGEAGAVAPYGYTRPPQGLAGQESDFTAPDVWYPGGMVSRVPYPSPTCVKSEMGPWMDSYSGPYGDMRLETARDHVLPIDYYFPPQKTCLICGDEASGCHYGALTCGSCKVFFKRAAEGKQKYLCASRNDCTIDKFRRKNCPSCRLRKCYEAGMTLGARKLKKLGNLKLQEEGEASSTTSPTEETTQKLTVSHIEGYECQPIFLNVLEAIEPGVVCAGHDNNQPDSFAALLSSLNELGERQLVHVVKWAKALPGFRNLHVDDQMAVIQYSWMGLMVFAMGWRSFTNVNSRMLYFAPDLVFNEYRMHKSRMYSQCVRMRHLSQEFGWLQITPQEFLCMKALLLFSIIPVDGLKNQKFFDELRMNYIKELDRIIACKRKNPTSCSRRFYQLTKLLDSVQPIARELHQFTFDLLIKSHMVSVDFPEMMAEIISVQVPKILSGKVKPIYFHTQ

[3] = biological target: T1, Progesterone receptor; assay: Agonist activity at progesterone receptor B expressed in CV-1 cells by MMTV luciferase reporter gene assay; assay type: functional, cell-based
[4] = biological target: T3, Progesterone receptor (Homo sapiens) (UniProt P06401); assay: Agonist activity at progesterone receptor in human T47D cell after 24 hrs by alkaline phosphatase assay relative to progesterone
T3 sequence (whole entry): T1 sequence (P06401 whole entry)

[5] = biological target: T1, Progesterone receptor; assay: Agonist activity at progesterone receptor in human T47D cell after 24 hrs by alkaline phosphatase assay; assay type: functional, cell-based
Outline: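 T47D cells seeded and left to attach overnight, then treated with compound and incubated overnight. Next day pNPP-SPAP substrate added, 2 h in the dark, absorbance read at 405 nm. Potency as pEC50, efficacy as % of P4 response; means of ≥2 determinations.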

[6] = Volume of distribution at steady state in mouse at 0.5 mg/kg, iv and 1 mg/kg, po; assay type: ADME, organism-based; conditions: in vivo, read-out: Vdss
Outline: (§1)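 In vivo mouse pharmacokinetics with dosing at 0.5 mg/kg intravenously and 1.0 mg/kg orally. Blood clearance, half-life, steady-state volume of distribution and oral bioavailability were derived from these studies.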

[7] = biological target: Voltage-gated inwardly rectifying potassium channel KCNH2 (Homo sapiens, UniProt Q12809); assay: Binding affinity to human ERG channel
Chain of Voltage-gated inwardly rectifying potassium channel KCNH2 (Q12809 whole entry): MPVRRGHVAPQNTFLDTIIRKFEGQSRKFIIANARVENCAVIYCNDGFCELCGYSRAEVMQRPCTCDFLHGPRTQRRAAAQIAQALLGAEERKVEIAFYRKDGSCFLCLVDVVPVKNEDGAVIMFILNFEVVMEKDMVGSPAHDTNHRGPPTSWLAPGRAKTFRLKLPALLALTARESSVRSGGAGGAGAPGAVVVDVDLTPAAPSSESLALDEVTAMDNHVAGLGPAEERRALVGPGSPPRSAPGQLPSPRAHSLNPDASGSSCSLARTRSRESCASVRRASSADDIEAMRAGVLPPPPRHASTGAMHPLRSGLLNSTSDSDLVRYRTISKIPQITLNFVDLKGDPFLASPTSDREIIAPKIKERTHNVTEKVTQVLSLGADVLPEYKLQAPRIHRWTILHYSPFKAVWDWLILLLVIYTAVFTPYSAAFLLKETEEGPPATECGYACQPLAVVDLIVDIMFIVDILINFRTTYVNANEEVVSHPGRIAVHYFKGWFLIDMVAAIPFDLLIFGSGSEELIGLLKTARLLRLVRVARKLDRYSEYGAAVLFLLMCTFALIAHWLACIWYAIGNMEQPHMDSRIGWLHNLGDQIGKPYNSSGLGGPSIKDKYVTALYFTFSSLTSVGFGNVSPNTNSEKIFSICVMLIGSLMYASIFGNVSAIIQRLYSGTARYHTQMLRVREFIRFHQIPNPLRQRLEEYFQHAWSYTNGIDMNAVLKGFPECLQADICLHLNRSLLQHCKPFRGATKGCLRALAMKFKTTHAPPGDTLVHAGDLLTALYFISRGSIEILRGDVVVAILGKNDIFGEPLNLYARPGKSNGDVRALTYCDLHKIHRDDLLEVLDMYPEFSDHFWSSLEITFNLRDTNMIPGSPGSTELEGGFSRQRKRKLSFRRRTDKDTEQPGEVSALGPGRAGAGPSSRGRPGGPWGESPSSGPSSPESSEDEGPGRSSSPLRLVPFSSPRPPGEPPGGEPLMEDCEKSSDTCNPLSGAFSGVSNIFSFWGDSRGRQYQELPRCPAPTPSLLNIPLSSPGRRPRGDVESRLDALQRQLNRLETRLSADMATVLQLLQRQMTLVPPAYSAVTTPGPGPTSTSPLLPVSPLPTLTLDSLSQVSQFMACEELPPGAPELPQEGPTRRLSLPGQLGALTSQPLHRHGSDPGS

[8] = biological target: Cytochrome P450 2C19 (Homo sapiens, UniProt P33261); assay: Inhibition of CYP2C19; assay type: ADME
Chain of Cytochrome P450 2C19 (P33261 whole entry): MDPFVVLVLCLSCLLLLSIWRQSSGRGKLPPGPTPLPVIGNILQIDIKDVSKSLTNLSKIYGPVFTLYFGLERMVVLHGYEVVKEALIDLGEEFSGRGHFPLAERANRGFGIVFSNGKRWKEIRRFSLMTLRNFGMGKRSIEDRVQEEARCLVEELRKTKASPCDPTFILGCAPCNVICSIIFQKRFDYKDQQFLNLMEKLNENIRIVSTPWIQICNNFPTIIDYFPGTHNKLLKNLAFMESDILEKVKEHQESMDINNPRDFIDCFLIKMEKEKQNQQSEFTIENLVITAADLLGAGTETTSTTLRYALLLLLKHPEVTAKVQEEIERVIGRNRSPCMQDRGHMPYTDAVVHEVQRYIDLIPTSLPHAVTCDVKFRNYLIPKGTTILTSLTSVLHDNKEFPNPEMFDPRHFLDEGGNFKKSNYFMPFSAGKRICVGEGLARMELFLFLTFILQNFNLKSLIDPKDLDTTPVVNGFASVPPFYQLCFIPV

[9] = biological target: T4, Cytochrome P450 1A2 (Homo sapiens, UniProt P05177); assay: Inhibition of CYP1A2; assay type: ADME
T4 sequence (P05177 whole entry): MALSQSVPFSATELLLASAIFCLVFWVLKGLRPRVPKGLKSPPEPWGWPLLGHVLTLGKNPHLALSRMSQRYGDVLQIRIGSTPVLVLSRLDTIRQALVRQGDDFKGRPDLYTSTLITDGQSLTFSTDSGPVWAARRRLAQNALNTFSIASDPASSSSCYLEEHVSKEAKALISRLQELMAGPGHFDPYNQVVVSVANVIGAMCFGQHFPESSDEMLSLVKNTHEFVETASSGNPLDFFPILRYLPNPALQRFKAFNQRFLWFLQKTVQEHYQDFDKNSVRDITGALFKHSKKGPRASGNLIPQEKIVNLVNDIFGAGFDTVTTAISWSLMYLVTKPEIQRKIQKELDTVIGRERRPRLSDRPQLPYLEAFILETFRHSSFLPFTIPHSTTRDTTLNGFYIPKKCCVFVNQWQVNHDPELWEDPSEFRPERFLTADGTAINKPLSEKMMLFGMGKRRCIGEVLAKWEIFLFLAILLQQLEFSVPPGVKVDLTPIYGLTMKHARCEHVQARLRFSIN

[10] = tested on: Mus musculus; assay: Blood clearance in mouse at 0.5 mg/kg, iv and 1 mg/kg, po; assay type: ADME, organism-based; conditions: in vivo; outline: as §1
[11] = Oral bioavailability in mouse at 1 mg/kg; assay type: ADME, organism-based; conditions: in vivo; outline: as §1
[12] = biological target: Cytochrome P450 3A4 (Homo sapiens, UniProt P08684); assay: Inhibition of CYP3A4; assay type: ADME
Chain of Cytochrome P450 3A4 (P08684 whole entry): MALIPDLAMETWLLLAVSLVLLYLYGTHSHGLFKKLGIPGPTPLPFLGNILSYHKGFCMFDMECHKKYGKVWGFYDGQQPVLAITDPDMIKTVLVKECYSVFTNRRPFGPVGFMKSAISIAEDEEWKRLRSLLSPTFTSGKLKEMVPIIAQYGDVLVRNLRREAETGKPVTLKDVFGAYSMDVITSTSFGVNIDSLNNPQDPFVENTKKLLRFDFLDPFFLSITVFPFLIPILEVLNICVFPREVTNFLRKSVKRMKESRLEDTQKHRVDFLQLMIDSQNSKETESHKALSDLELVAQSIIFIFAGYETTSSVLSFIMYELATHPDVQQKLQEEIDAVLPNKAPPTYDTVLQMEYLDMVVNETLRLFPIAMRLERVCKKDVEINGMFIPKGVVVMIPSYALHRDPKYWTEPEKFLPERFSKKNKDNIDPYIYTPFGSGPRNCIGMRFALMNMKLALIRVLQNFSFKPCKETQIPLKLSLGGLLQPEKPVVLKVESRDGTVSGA

[13] = biological target: Cytochrome P450 2D6 (Homo sapiens, UniProt P10635); assay: Inhibition of CYP2D6; assay type: ADME
Chain of Cytochrome P450 2D6 (P10635 whole entry): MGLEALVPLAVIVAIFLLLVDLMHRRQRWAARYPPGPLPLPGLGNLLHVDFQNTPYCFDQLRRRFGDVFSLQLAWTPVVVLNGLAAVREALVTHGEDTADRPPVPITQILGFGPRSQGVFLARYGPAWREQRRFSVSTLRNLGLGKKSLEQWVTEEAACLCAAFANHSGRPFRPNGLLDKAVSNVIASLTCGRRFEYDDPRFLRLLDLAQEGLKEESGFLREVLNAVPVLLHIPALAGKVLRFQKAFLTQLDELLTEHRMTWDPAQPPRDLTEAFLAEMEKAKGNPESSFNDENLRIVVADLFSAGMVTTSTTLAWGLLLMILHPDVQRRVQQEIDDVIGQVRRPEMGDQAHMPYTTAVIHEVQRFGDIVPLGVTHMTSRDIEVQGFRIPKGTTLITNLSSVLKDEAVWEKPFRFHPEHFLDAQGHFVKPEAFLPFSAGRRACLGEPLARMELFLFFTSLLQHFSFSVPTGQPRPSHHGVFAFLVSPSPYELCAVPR

[14] = tested on: Liver microsomes; assay: Intrinsic clearance in human liver microsomes; assay type: ADME, Microsome
Outline: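 Metabolic stability in human liver microsomes; intrinsic clearance expressed as mL/min[…].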

[15] = Half life in mouse at 0.5 mg/kg, iv and 1 mg/kg, po; assay type: ADME, organism-based; conditions: in vivo; outline: as §1
[16] = biological target: Cytochrome P450 2C9 (Homo sapiens, UniProt P11712); assay: Inhibition of CYP2C9; assay type: ADME
Chain of Cytochrome P450 2C9 (P11712 whole entry): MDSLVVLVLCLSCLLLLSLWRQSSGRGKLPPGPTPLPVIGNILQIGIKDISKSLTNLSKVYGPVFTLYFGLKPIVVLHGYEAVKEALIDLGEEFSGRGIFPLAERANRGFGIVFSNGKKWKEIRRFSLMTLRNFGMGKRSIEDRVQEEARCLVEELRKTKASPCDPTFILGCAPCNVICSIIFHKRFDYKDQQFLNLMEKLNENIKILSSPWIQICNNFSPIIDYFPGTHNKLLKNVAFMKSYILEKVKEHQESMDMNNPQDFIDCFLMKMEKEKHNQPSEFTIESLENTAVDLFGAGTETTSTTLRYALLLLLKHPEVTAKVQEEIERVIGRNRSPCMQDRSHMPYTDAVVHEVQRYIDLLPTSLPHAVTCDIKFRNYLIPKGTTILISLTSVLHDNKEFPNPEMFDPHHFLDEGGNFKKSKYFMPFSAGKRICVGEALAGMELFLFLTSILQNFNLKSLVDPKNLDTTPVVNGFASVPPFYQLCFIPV

[17] = biological target: T2, Androgen receptor; assay: Agonist activity at androgen receptor expressed in CV-1 cells by MMTV luciferase reporter assay; assay type: functional, cell-based

Row | SMILES | IC50 [1] | pIC50 [2] | EC50 [3] | Activity [4] | pEC50 [5] | also measured
1 | Cc1ccccc1C1CC(=O)Nc2sc3c(C)c(C#N)c(N)nc3c21 (stereo not given) | 1260 nM | > 5 | > 10000 nM |  |  | 
2 | Cc1c(C#N)c(N)nc2c3c(sc12)NC(=O)CC3c1ccccc1 (stereo not given) |  | > 5 | > 10000 nM |  |  | 
3 | Cc1c(C#N)c(N)nc2c3c(sc12)NC(=O)C[C@@H]3c1ccccc1Cl | 158 nM | > 5 | 200 nM | 83% | 7.4 | 
4 | Cc1c(C#N)c(N)nc2c3c(sc12)NC(=O)CC3c1cccc(Cl)c1Cl (stereo not given) | 794 nM | > 5 | > 10000 nM |  |  | 
5 | Cc1c(C#N)c(N)nc2c3c(sc12)NC(=O)CC3c1ccccc1F (stereo not given) | 631 nM |  | 3980 nM | 47% | 6.4 | 
6 | Cc1c(C#N)c(N)nc2c3c(sc12)NC(=O)CC3c1c(F)cccc1Cl (stereo not given) | 1260 nM | > 5 | 3980 nM | 13% | 6.1 | 
7 | COc1cccc(C2CC(=O)Nc3sc4c(C)c(C#N)c(N)nc4c32)c1 (stereo not given) | > 10000 nM |  | > 10000 nM |  |  | 
8 | COc1ccccc1C1CC(=O)Nc2sc3c(C)c(C#N)c(N)nc3c21 (stereo not given) | > 10000 nM |  | > 10000 nM |  |  | 

The next lines start with results.

Row | IC50 [1] | pIC50 [2] | EC50 [3] | Activity [4] | pEC50 [5] | SMILES | also measured
9 | 1000 nM | > 5 | > 10000 nM |  |  | Cc1c(C#N)c(N)nc2c3c(sc12)NC(=O)CC3c1cc(Cl)ccc1Cl (stereo not given) | 
10 | 6310 nM | > 5 | > 10000 nM |  |  | Cc1c(C#N)c(N)nc2c3c(sc12)NC(=O)C[C@H]3c1ccccc1Cl | 
11 | 200 nM | < 5 | 631 nM | 80% | 7.1 | Cc1c(C#N)c(N)nc2c3c(sc12)NC(=O)CC3c1ccccc1Cl (stereo not given) | Vd [6]: 2.5 L/kg; Activity [7]: Not Active; IC50 [8]: > 10000 nM; IC50 [9]: > 10000 nM; clearance [10]: 24 mL/min/kg; bioavailability [11]: 36%; IC50 [12]: > 10000 nM; IC50 [13]: > 10000 nM; CL [14]: 19 µL/min/mg; half-life [15]: 1.1 h; IC50 [16]: 1260 nM
12 | 794 nM | > 5 | > 10000 nM |  |  | Cc1c(C#N)c(N)nc2c3c(sc12)NC(=O)CC3c1ccc(Cl)cc1Cl (stereo not given) | 
13 | 50.1 nM |  | 0.794 nM | 116% | 8.6 | Cc1c(C#N)c(Cl)nc2c3c(sc12)NC(=O)CC3c1ccccc1Cl (stereo not given) | IC50 [2]: 2000 nM; EC50 [17]: > 10000 nM
14 | > 10000 nM | > 5 | > 10000 nM |  |  | Cc1c(C#N)c(O)nc2c3c(sc12)NC(=O)CC3c1ccccc1Cl (stereo not given) | 

From ChEMBL document CHEMBL1155365, “2-Amino-9-aryl-3-cyano-4-methyl-7-oxo-6,7,8,9-tetrahydropyrido[2',3':4,5]thieno[2,3-b]pyridine derivatives as selective progesterone receptor agonists” (Bioorg Med Chem Lett, 2009)
